Results as given in ChEMBL document CHEMBL1122518, “N-benzylpiperazino derivatives of 3-nitro-4-hydroxycoumarin with H1 antihistamine and mast cell stabilizing properties” (J Med Chem, 1984).
The source made the active and inactive calls. No cut-off for these calls is given here.

How the values were obtained:
Rattus norvegicus [1] = species on record: Rattus norvegicus; assay: Ability to inhibit the release of histamine in the rat peritoneal fluids by 50%; type: functional, organism-based
Procedure, shortened: (§1)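 Rats sensitized ip with 2 mL of 1:5 rat antiserum in isotonic saline. 2 h later, 0.3 mL 5% Pontamine Sky Blue given iv, then after 30 s ip challenge with 5 mL Tyrode (heparin 50 μg/mL, ovalbumin 0.4 mg/mL). Compound ip in 1 mL saline 30 s before antigen; dose expressed as concentration in the 6 mL injected. Peritoneal fluid collected 5 min post-challenge.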

Rattus norvegicus [2] = species on record: Rattus norvegicus; assay: Ability to inhibit the release of extravasated dye in the rat peritoneal fluids by 50%; type: functional, organism-based; procedure, shortened: as §1
Histamine H1 receptor = Histamine H1 receptor (Cavia porcellus, UniProt P31389); assay: H1-antihistamine activity on guinea pig ileum; type: functional, tissue-based; conditions: read-out: pA2 (converted)
Histamine H1 receptor, sequence (P31389 whole entry): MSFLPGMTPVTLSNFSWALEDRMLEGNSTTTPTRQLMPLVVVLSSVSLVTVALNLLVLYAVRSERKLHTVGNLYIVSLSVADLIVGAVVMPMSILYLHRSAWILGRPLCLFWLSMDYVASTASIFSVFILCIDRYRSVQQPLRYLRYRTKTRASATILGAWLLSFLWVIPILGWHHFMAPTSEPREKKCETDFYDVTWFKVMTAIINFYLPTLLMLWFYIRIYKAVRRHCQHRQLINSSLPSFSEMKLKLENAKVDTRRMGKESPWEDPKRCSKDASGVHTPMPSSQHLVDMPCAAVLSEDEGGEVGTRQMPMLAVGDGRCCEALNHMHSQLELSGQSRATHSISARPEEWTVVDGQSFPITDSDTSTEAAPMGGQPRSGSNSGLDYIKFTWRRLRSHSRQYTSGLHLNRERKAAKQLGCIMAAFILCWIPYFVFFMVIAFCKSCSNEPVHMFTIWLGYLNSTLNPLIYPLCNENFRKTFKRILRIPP
Procedure, shortened: (§2)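 Isolated guinea pig ileum under about 1 g tension, isotonic recording, histamine contractions. Method a: histamine curves repeated at rising antagonist levels in Tyrode; pA2 from a Schild plot of log(CR−1). Methods b/c: antagonist given 10 min (b) or 30 s (c) before double the ~50%-response histamine dose.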

[3] = target: Histamine H1 receptor (Cavia porcellus) (UniProt P31389); assay: H1-antihistamine activity on guinea pig ileum; Inactive; type: functional, tissue-based; procedure, shortened: as §2
Histamine H1 receptor (Cavia porcellus), sequence (P31389 whole entry): as above

Row | Structure (SMILES) | IC50 (Rattus norvegicus [1]) | IC50 (Rattus norvegicus [2]) | Kb (Histamine H1 receptor) | pA2 [3]
1 | O=c1oc2cc(OCCCN3CCN(Cc4ccccc4)CC3)ccc2c(O)c1[N+](=O)[O-] | 28 µM | > 200 µM | – | –
2 | O=c1oc2cc(OCCN3CCN(Cc4ccc(Cl)cc4)CC3)ccc2c(O)c1[N+](=O)[O-] | – | 100 µM | 0.158 µM | –
3 | O=c1oc2cc(CN3CCN(Cc4ccc(Cl)cc4)CC3)ccc2c(O)c1[N+](=O)[O-] | 14 µM | 83 µM | – | –
4 | O=c1oc2cc(OCC(O)CN3CCN(Cc4ccc(Cl)cc4)CC3)ccc2c(O)c1[N+](=O)[O-] (stereo not drawn) | < 2 µM | 20 µM | – | –
5 | COc1ccc(CN(CCN(C)C)c2ccccn2)cc1 [PYRILAMINE] | > 200 µM | 29 µM | – | –

Stronger by IC50 (Rattus norvegicus [2]), values ahead:

Row | IC50 (Rattus norvegicus [1]) | IC50 (Rattus norvegicus [2]) | Kb (Histamine H1 receptor) | pA2 [3] | Structure (SMILES)
6 | < 2 µM | 13 µM | 100 µM | – | CN1CCN(CCCOc2ccc3c(O)c([N+](=O)[O-])c(=O)oc3c2)CC1
7 | 2.6 µM | 16 µM | – | – | CCCc1c(OCC(O)CN2CCN(Cc3ccc(Cl)cc3)CC2)ccc2c(O)c([N+](=O)[O-])c(=O)oc12 (stereo not drawn)
8 | 1.9 µM | 5.8 µM | 0.001 µM | – | O=c1oc2cc(OCCCN3CCN(Cc4ccc(Cl)cc4)CC3)ccc2c(O)c1[N+](=O)[O-]
9 | > 200 µM | 9.1 µM | – | – | CN1CCC(=C2c3ccccc3CC(=O)c3sccc32)CC1 [KETOTIFEN]
10 | 0.74 µM | 5.8 µM | – | inactive | O=C(O)c1cc(=O)c2c(OCC(O)COc3cccc4oc(C(=O)O)cc(=O)c34)cccc2o1 [CROMOLYN SODIUM]
